Assay results published in ChEMBL document CHEMBL1146592, “Structures of new friedelane-type triterpenes and eudesmane-type sesquiterpene and aldose reductase inhibitors from Salacia chinensis” (J Nat Prod, 2003).

Assays:
[1] = molecular target: Aldo-keto reductase family 1 member B1 (Rattus norvegicus, UniProt P07943); assay: Inhibition of aldose reductase in rat lens homogenate
In short: (§1)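 Crude enzyme was supernatant of rat lens homogenate. Reaction was started with NADPH at 30 °C, run 30 min and stopped with HCl. NADP was converted to a fluorescent product with NaOH/imidazole at 60 °C for 20 min. Read-out was fluorescence at ex 360/em 460 nm.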

[2] = molecular target: Aldo-keto reductase family 1 member B1 (Rattus norvegicus) (UniProt P07943); assay: Inhibition of aldose reductase in rat lens homogenate at 100 uM; in short: as §1
[3] = molecular target: Aldo-keto reductase family 1 member B1 (Rattus norvegicus) (UniProt P07943); assay: Inhibition of aldose reductase in rat lens homogenate at 30 uM; in short: as §1

Compound: COc1cc([C@H]2c3c(cc(OC)c(O)c3OC)C[C@@H](CO)[C@@H]2CO)ccc1O
- IC50 [1]: > 100 µM
- inhibition [2]: 24%

Compound: C[C@H]1C(=O)[C@H](O)C[C@@H]2[C@]1(C)CC[C@H]1[C@@]2(C)CC[C@@]2(C)[C@@H]3C[C@](C)(C(=O)O)CC[C@]3(C)CC[C@]12C [WILFOLIC ACID C]
- IC50 [1]: 100 µM
- inhibition [2]: 48%

Compound: CC1(C)[C@@H](O)CC[C@]2(C)[C@H]3CC=C4[C@@H]5C[C@](C)(C(=O)O)C[C@@H](O)[C@]5(C)CC[C@@]4(C)[C@]3(C)CC[C@@H]12
- IC50 [1]: 26 µM

Compound: CC1(C)C(=O)CC[C@]2(C)[C@H]3CC=C4[C@@H]5C[C@](C)(C(=O)O)C[C@H](O)[C@]5(C)CC[C@@]4(C)[C@]3(C)CC[C@@H]12
- IC50 [1]: > 100 µM
- inhibition [2]: 25%

Compound: COc1cc([C@H]2c3c(cc(OC)c(O)c3OC)C[C@@H](CO)[C@@H]2CO)cc(OC)c1O
- IC50 [1]: > 100 µM
- inhibition [2]: 10%

Compound: O=c1c2cc(O)c(O)cc2oc2cc(O)c([C@@H]3O[C@H](CO)[C@@H](O)[C@H](O)[C@H]3O)c(O)c12 [MANGIFERIN]
- IC50 [1]: 3.2 µM

Compound: C[C@H]1C(=O)CC[C@@H]2[C@]1(C)CC[C@H]1[C@@]2(C)CC[C@@]2(C)[C@@H]3CC(C)(C)CC[C@]3(C)C[C@H](O)[C@]12C
- IC50 [1]: > 100 µM
- inhibition [2]: 8%

Compound: CC1(C)CC[C@]2(C)CC[C@]3(C)C(=CC[C@@H]4[C@@]5(C)CC[C@H](O)C(C)(C)[C@@H]5CC[C@]43C)[C@@H]2C1 [beta-AMYRIN]
- IC50 [1]: > 100 µM
- inhibition [2]: 6%

Compound: CC(=O)OC[C@]12[C@@H](OC(=O)c3ccccc3)C[C@@H]3[C@@H](OC(C)=O)[C@]1(OC3(C)C)[C@H](C)C[C@H](OC(C)=O)[C@@H]2O [CELAHIN C]
- IC50 [1]: 95 µM

Compound: CC1=C(O)C(=O)C=C2C1=CC=C1[C@@]2(C)CC[C@@]2(C)[C@@H]3C[C@@H](C)C(=O)[C@@H](O)[C@]3(C)CC[C@]12C [TINGENIN B]
- IC50 [1]: 7 µM

Compound: COc1cc([C@H]2c3cc(O)c(OC)cc3C[C@@H](CO)[C@@H]2CO)ccc1O [ISOLARICIRESINOL]
- IC50 [1]: > 100 µM
- inhibition [2]: 36%

Compound: CC1(C)CC[C@]2(C)CC[C@]3(C)C(=CC[C@@H]4[C@@]5(C)CCC(=O)C(C)(C)[C@@H]5CC[C@]43C)[C@@H]2C1
- IC50 [1]: > 100 µM
- inhibition [2]: 3%

Compound: Oc1cc(O)c2c(c1)O[C@H](c1ccc(O)c(O)c1)[C@H](O)C2 [(-)-EPICATECHIN]
- IC50 [1]: > 30 µM
- inhibition [3]: 41%

Compound: Cc1c(O)c(O)cc2c1CC[C@H]1[C@@]2(C)CC[C@@]2(C)[C@@H]3C[C@@H](C)C(=O)[C@@H](O)[C@]3(C)CC[C@]12C [REGEOL A]
- IC50 [1]: 30 µM

Compound: C[C@H]1C(=O)CC[C@@H]2[C@]1(C)CC[C@H]1[C@@]2(C)CC[C@@]2(C)[C@@H]3C[C@](C)(CO)CC[C@]3(C)CC[C@]12C [3-OXO-29-HYDROXYFRIEDELANE]
- IC50 [1]: 98 µM

Compound: CC1=C2CC[C@H]3[C@@](C)(CC[C@@]4(C)[C@@H]5C[C@@H](C)C(=O)[C@@H](O)[C@]5(C)CC[C@]34C)[C@@H]2C[C@H](O)C1=O [TRIPTOCALLINE A]
- IC50 [1]: 14 µM

Compound: Oc1cc(O)c2c(c1)O[C@H](c1cc(O)c(O)c(O)c1)[C@H](O)C2 [EPIGALLOCATECHIN]
- IC50 [1]: > 30 µM
- inhibition [3]: 19%

Compound: C[C@@H]1[C@H]2C3=CC[C@@H]4[C@@]5(C)CCC(=O)C(C)(C)[C@@H]5CC[C@@]4(C)[C@]3(C)CC[C@@]2(C)[C@@H](O)C[C@H]1C(=O)O [DEMETHYLREGELIN]
- IC50 [1]: > 100 µM
- inhibition [2]: 26%

Compound: C[C@@H]1[C@H]2C3=CC[C@@H]4[C@@]5(C)CC[C@H](O)C(C)(C)[C@@H]5CC[C@@]4(C)[C@]3(C)CC[C@@]2(C)[C@@H](O)C[C@H]1C(=O)O [TRIPTERYGIC ACID A]
- IC50 [1]: > 100 µM
- inhibition [2]: 27%

Compound: C[C@H]1C(=O)CC[C@@H]2[C@]1(C)CC[C@H]1[C@@]2(C)CC[C@@]2(C)[C@@H]3C[C@](C)(C(=O)O)CC[C@]3(C)CC[C@]12C [MAYTENOIC ACID]
- IC50 [1]: > 100 µM
- inhibition [2]: 44%

Compound: Oc1cc(O)c2c(c1)O[C@H](c1ccc(O)c(O)c1)[C@@H](O)C2 [CIANIDANOL]
- IC50 [1]: > 30 µM
- inhibition [3]: 38%

Compound: CC1=C(O)C(=O)C=C2C1=CC=C1[C@@]2(C)CC[C@@]2(C)[C@@H]3C[C@@H](C)C(=O)C[C@]3(C)CC[C@]12C [TINGENONE]
- IC50 [1]: 13 µM

Compound: C[C@@H]1[C@@]23CC[C@H]4[C@@](C)(CC[C@@]5(C)[C@@H]6C[C@](C)(C(=O)O)CC[C@]6(C)CC[C@]45C)[C@@H]2CC[C@@]1(O)OC3 [SALASPERMIC ACID]
- IC50 [1]: > 100 µM
- inhibition [2]: 2%

Compound: C[C@@H]1[C@@]23CC[C@H]4[C@@](C)(CC[C@@]5(C)[C@@H]6C[C@](C)(C(=O)O)CC[C@]6(C)CC[C@]45C)[C@@H]2C[C@@H](O)[C@]1(O)OC3 [ORTHOSPHENIC ACID]
- IC50 [1]: > 100 µM
- inhibition [2]: 19%

Compound: CC1(C)[C@@H](O)CC[C@]2(C)[C@H]3CC=C4[C@@H]5C[C@](C)(C(=O)O)C[C@H](O)[C@]5(C)CC[C@@]4(C)[C@]3(C)CC[C@@H]12 [MAYTENFOLIC ACID]
- IC50 [1]: 72 µM
